Measurements from different studies.
Target: Mitogen-activated protein kinase 10 (MAPK10, Homo sapiens, UniProt P53779)

The remaining binding of `Cc1ccc(-c2cnc([C@@]3(O)CC[C@H](C(=O)O)C(C)(C)C3)s2)cc1Nc1cccc(C(F)(F)F)n1` is reported as 37.5% (binding, competition with immobilised ligand; 1 µM).
The remaining binding of `Cc1cnn2ncc(-c3ccnc(N(C)C)n3)c2c1` is reported as 71% (binding; 1 µM).
`CC(C)(C)c1ccc(-c2nc(CBr)nn2-c2cccc(O)c2)cc1` has a remaining binding of 65% (cell-free assay, competition with immobilised ligand; 10 µM).
With `COc1ccnn2ncc(-c3ccnc(N(C)C)n3)c12` the remaining binding was 80% (binding; 1 µM).
With `O=C(Nc1c[nH]nc1C(=O)NC1CCNCC1)c1cc(F)cc(F)c1` the remaining binding was 100% (binding, competition with immobilised ligand; 1 µM).
With `CC1=C(C#N)[C@@H](c2ccc3[nH]nc(C)c3c2)C(C#N)=C(c2ccc(Cl)cc2)N1` the remaining binding was 68.8% (cell-free assay, competition with immobilised ligand; 1 µM).
`CN(C)c1nccc(-c2cnc3ncccn23)n1` gave a remaining binding of 70% (binding; 1 µM).
The remaining binding of `C[C@@H]1CN(c2ccc3ncc(-c4ccc5[nH]nc(C6CC6)c5c4)n3n2)C[C@H](C)O1` is reported as 85% (binding, competition with immobilised ligand; 50 nM).
`CCC(=N\O)/C(C)=C/c1ccc(F)cc1` has a remaining binding of 100% (cell-free assay, competition with immobilised ligand; 1 µM).
For `O=C(NCCCN1CCOCC1)c1ccc(Nc2nccc(-c3cc4ccccc4s3)n2)cc1`, the remaining binding was 15% (binding, competition with immobilised ligand; 1 µM).
With `C[C@@H]1CCN(c2nccc(-c3cnn4ncccc34)n2)C1` the remaining binding was 34% (binding; 1 µM).
`O=C(NCCCN1CCOCC1)c1ccc(Nc2ncc(Cl)c(-c3ccc(Cl)s3)n2)cc1` has a remaining binding of 4.7% (binding, competition with immobilised ligand; 1 µM).
`CO[C@H]1CC[C@H](CNc2ccc(S(=O)(=O)NC(=O)c3ccc(N4CCN(CC5=C(c6ccc(Cl)cc6)CC(C)(C)CC5)CC4)cc3Oc3cnc4[nH]ccc4c3)cc2[N+](=O)[O-])CC1` gave a remaining binding of 77% (cell-free assay, competition with immobilised ligand; 1 µM).
`COc1cnc(Nc2cccc(S(N)(=O)=O)c2)nc1N1CCN(c2ccccc2)C(=O)C1` has a remaining binding of 63% (binding, competition with immobilised ligand; 1 µM).
`c1cnn2ncc(-c3ccnc(N4CCC45COC5)n3)c2c1` has a remaining binding of 27% (binding; 1 µM).
`CCOCCn1cc(C(=O)Nc2ccc(-n3nc(-c4cccnc4)cc3C(F)(F)F)cn2)ccc1=O` has a remaining binding of 100% (cell-free assay, competition with immobilised ligand; 1 µM).
The remaining binding of `O=C(c1ccc(Nc2ncc(Cl)c(-c3cc4ccccc4s3)n2)cc1)N1CCC(N2CCCC2)CC1` is reported as 5.8% (binding, competition with immobilised ligand; 1 µM).
`N[C@H]1CCN(c2nccc(-c3cnn4ncccc34)n2)C1` gave a remaining binding of 60% (binding; 1 µM).
`N#Cc1ccccc1CSc1nnc2c(n1)[nH]c1ccccc12` gave a remaining binding of 100% (binding, competition with immobilised ligand; 10 µM).
`CN(C)C(=O)Cn1cc(-c2nc([C@@](C)(c3ccc(-c4cnc(N)nc4)cc3)C3CC3)no2)cn1` has a remaining binding of 94% (cell-free assay, competition with immobilised ligand; 1 µM).
`CNC(=O)[C@@H]1CC[C@@H](n2c(-c3ccc4cnccc4c3)nc3ccc(C(=O)NCc4cccc(C(N)=O)c4)cc32)C1` gave a remaining binding of 84% (binding, competition with immobilised ligand; 1 µM).
With `CCN1CCN(Cc2ccc(C(=O)Nc3ccc(C)c(Oc4ccc5c(c4)CC(=O)N5)c3)cc2C(F)(F)F)CC1` the remaining binding was 81% (binding, competition with immobilised ligand; 1 µM).
The remaining binding of `O=C(N[C@H]1CCCCC/C=C\C2C[C@@]2(C(=O)O)NC(=O)[C@@H]2C[C@@H](Oc3ccncc3)CN2C1=O)OC1CCCC1` (stereo partly drawn) is reported as 81% (binding, competition with immobilised ligand; 1 µM).
`CN(C)c1nccc(-c2cnn3ncccc23)n1` gave a remaining binding of 49% (binding; 1 µM).
